Activity calls are given as the source filed them. The calls are words filed in the database; no cut-off is given here.
What was measured:
Mus musculus [1] = experiment: AUC (0 to infinity) in CD-1 mouse assessed as NITD449 level at 24.2 mg/kg, po by LC-MS-MS analysis; format: ADME, organism-based, Plasma; set-up: dose 24.2 mg/kg, route oral, time infinity; details: in vivo
Summary of the method: (§1)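 Female CD-1 mice given the prodrug orally, formulated in 10% ethanol, 30% PEG 400, 60% D5W. Blood from three animals at 0.08, 0.25, 0.5, 1, 2, 4, 8, 16, 24 h; heparinized plasma extracted with acetonitrile-methanol-acetic acid. Parent nucleoside was quantified by LC-MS-MS (MRM, LLOQ 9.2 ng/ml) and noncompartmental analysis was run. F = dose-corrected AUC p.o./AUC i.v., with i.v. parent at 5 mg/kg.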

dengue virus type 2 [2] = experiment: Antiviral activity against Dengue virus 2 NGC infected in human A549 cells after 2 days by CFI assay in presence of 40 mg/ml human serum albumin; format: functional, organism-based; details: A549, 48 h
Summary of the method: (§2)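 Modified CFI: A549 cells infected with DENV-2 New Guinea C (MOI 0.3) for 1 h without compound. Inoculum then replaced with medium containing compound dilutions plus the stated HSA and/or AGP. On day 2, cells methanol-fixed and intracellular E protein detected by ELISA (4G2 primary, HRP anti-mouse secondary); EC50 derived.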

Rattus norvegicus [3] = experiment: Tmax in Wistar rat assessed as NITD449 level at 26.5 mg/kg, po by LC-MS-MS analysis; format: ADME, organism-based; set-up: dose 26.5 mg/kg, route oral; details: in vivo
Summary of the method: (§3)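 Female Wistar rats, fasted overnight until 4 h postdose, given the prodrug orally in 10% ethanol, 30% PEG 400, 60% D5W. Serial blood from groups of three at 0.17–48 h. Parent nucleoside in plasma was measured by LC-MS-MS (LLOQ 9.2 ng/ml) with noncompartmental analysis. F was corrected for dose against parent i.v. at 5.9 mg/kg.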

Chikungunya virus = experiment: Antiviral activity against Chikungunya virus infected in african green monkey Vero cells after 22 hrs by plaque assay; format: functional, cell-based
dengue virus type 2 [4] = experiment: Antiviral activity against Dengue virus 2 NGC infected in human A549 cells after 2 days by CFI assay in presence of 2 mg/ml alpha-1-acid glycoprotein; format: functional, organism-based; details: A549, 48 h; summary of the method: as §2
Mus musculus [5] = experiment: Oral bioavailability in CD-1 mouse assessed as NITD449 level at 24.2 mg/kg by LC-MS-MS analysis; format: ADME, organism-based; details: in vivo; summary of the method: as §1
Rattus norvegicus [6] = experiment: Oral bioavailability in Wistar rat assessed as NITD449 level at 26.5 mg/kg by LC-MS-MS analysis; format: ADME, organism-based; details: in vivo; summary of the method: as §3
Mus musculus [7] = experiment: Cmax in CD-1 mouse assessed as NITD449 level at 24.2 mg/kg, po by LC-MS-MS analysis; format: ADME, organism-based; set-up: dose 24.2 mg/kg, route oral; details: in vivo; summary of the method: as §1
dengue virus type 2 [8] = experiment: Antiviral activity against Dengue virus-2 NGC infected in hamsters BHK21 cells assessed as inhibition of viral RNA synthesis at 3 uM after 2 to 4 hrs of infection by luciferase assay; format: functional, organism-based; details: BHK-21
dengue virus type 4 = experiment: Antiviral activity against Dengue virus 4 MY22713 infected in human A549 cells by CFI assay; format: functional, organism-based
Summary of the method: (§4)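 CFI assay: A549 cells seeded 2 × 10^4/well, infected next day (MOI 0.3 for DENV-2) with compound-virus mixture for 1 h, then refed with compound-containing medium. On day 2 cells were methanol-fixed at 4°C and intracellular E protein detected by ELISA (4G2 primary, HRP anti-mouse secondary). EC50 is the average of two independent experiments.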

dengue virus type 2 [9] = experiment: Antiviral activity against Dengue virus-2 NGC infected in hamsters BHK21 cells assessed as inhibition of viral RNA synthesis at 3 uM after 24 to 40 hrs of infection by luciferase assay; format: functional, organism-based; details: BHK-21
Summary of the method: (§5)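 DENV-2 luciferase replicon (structural genes deleted) RNA was electroporated into BHK-21 cells, then cells were immediately incubated with compound. Luciferase was read at time points. Signals at 2–4 h p.t. reflect input translation and at 24–40 h p.t. reflect RNA synthesis; n = 3, mean ± SD.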

dengue virus type 3 = experiment: Antiviral activity against Dengue virus 3 MY22366 infected in human A549 cells by CFI assay; format: functional, organism-based; summary of the method: as §4
West Nile virus = experiment: Antiviral activity against West Nile virus infected in african green monkey Vero cells assessed as inhibition of RNA replication after 24 hrs by luciferase assay; format: functional, organism-based
Summary of the method: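 Vero cells infected at MOI about 0.1 with WNV replicon-packaged virus-like particles carrying luciferase, then treated with compound. Luciferase was read 24 h postinfection, relative to mock-treated cells set at 100%; n = 3.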

Mus musculus [10] = experiment: Tmax in CD-1 mouse assessed as NITD449 level at 24.2 mg/kg, po by LC-MS-MS analysis; format: ADME, organism-based; set-up: dose 24.2 mg/kg, route oral; details: in vivo; summary of the method: as §1
Rattus norvegicus [11] = experiment: AUC (0 to infinity) in Wistar rat assessed as NITD449 level at 84.1 mg/kg, po by LC-MS-MS analysis; format: ADME, organism-based, Plasma; set-up: time infinity, dose 84.1 mg/kg, route oral; details: in vivo
Summary of the method: (§6)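 Fasted female Wistar rats were dosed orally with the prodrug in 20% solutol HS15, 30% PEG 300, 50% 100 mM citrate pH 3. Groups of three were serially bled 0.17–48 h. Plasma parent levels came from LC-MS-MS (MRM, LLOQ 9.2 ng/ml) and noncompartmental modeling. F used dose-corrected AUC versus parent i.v. at 5.9 mg/kg.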

Rattus norvegicus [12] = experiment: Oral bioavailability in Wistar rat assessed as NITD449 level at 84.1 mg/kg by LC-MS-MS analysis; format: ADME, organism-based; details: in vivo; summary of the method: as §6
Rattus norvegicus [13] = experiment: Cmax in Wistar rat assessed as NITD449 level at 26.5 mg/kg, po by LC-MS-MS analysis; format: ADME, organism-based; set-up: dose 26.5 mg/kg, route oral; details: in vivo; summary of the method: as §3
Rattus norvegicus [14] = experiment: AUC (0 to infinity) in Wistar rat assessed as NITD449 level at 26.5 mg/kg, po by LC-MS-MS analysis; format: ADME, organism-based, Plasma; set-up: time infinity, dose 26.5 mg/kg, route oral; details: in vivo; summary of the method: as §3
Rattus norvegicus [15] = experiment: Toxicity in Wistar rat at 30 mg/kg/day, po for 2 weeks; format: organism-based; set-up: route oral; details: in vivo, 336 h
Summary of the method: (§7)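 Male Wistar rats, 10 weeks old, dosed orally daily for 2 weeks; five per dose group. Clinical signs, body weight and mortality were monitored.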

Rattus norvegicus [16] = experiment: Tmax in Wistar rat assessed as NITD449 level at 84.1 mg/kg, po by LC-MS-MS analysis; format: ADME, organism-based; set-up: dose 84.1 mg/kg, route oral; details: in vivo; summary of the method: as §6
dengue virus type 2 [17] = experiment: Antiviral activity against Dengue virus 2 NGC infected in human A549 cells after 2 days by CFI assay in presence of 40 mg/ml human serum albumin and 2 mg/ml alpha-1-acid glycoprotein; format: functional, organism-based; details: A549, 48 h; summary of the method: as §2
dengue virus type 2 [18] = experiment: Antiviral activity against Dengue virus 2 NGC infected in human A549 cells by CFI assay; format: functional, organism-based; summary of the method: as §4
dengue virus type 2 [19] = experiment: Antiviral activity against Dengue virus 2 NGC infected in human PBMC cells by plaque assay; format: functional, organism-based
dengue virus type 2 [20] = experiment: Antiviral activity against Dengue virus-2 NGC infected in hamsters BHK21 cells assessed as inhibition of viral RNA synthesis at 1 uM after 24 to 40 hrs of infection by luciferase assay; format: functional, organism-based; details: BHK-21; summary of the method: as §5
dengue virus type 2 [21] = experiment: Antiviral activity against Dengue virus 2 NGC infected in african green monkey Vero cells after 48 hrs by plaque assay; format: functional, organism-based
Summary of the method: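 Titer reduction: Vero cells (4 × 10^5/well) infected 24 h after seeding at MOI 0.1 and treated immediately with compound. Culture medium was collected 48 h postinfection and titered by plaque assay; n = 3, mean ± SD.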

Rattus norvegicus [22] = experiment: Toxicity in Wistar rat at 10 mg/kg/day, po for 2 weeks; format: organism-based; set-up: route oral; details: in vivo, 336 h; summary of the method: as §7
Yellow fever virus = experiment: Antiviral activity against Yellow fever virus 17D infected in african green monkey Vero cells after 48 hrs by plaque assay; format: functional, cell-based
dengue virus type 2 [23] = experiment: Antiviral activity against Dengue virus 2 MY10340 infected in human A549 cells by CFI assay; format: functional, organism-based; summary of the method: as §4

## C#C[C@@]1(O)[C@H](OC(=O)C(C)C)[C@@H](COC(=O)C(C)C)O[C@H]1n1cc(C(N)=O)c2c(N)ncnc21
Mus musculus [1]
  AUC: 12.6 µM·h
Dengue virus type 2 [2]
  EC50: 790 nM
Rattus norvegicus [3]
  Tmax: 30 min
Chikungunya virus
  Activity: Active
Dengue virus type 2 [4]
  EC50: 760 nM
Mus musculus [5]
  F: 32%
Rattus norvegicus [6]
  F: 13%
Mus musculus [7]
  Cmax: 6.01 µM
Dengue virus type 2 [8]
  Activity: Active
Dengue virus type 4
  EC50: 710 nM
Dengue virus type 2 [9]
  Activity: Active
Dengue virus type 3
  EC50: 540 nM
West Nile virus
  Activity: Active
Mus musculus [10]
  Tmax: 4.8 min
Rattus norvegicus [11]
  AUC: 33.5 µM·h
Rattus norvegicus [12]
  F: 10%
Rattus norvegicus [13]
  Cmax: 3.65 µM
Rattus norvegicus [14]
  AUC: 13.7 µM·h
Rattus norvegicus [15]
  Activity: Toxic
Rattus norvegicus [16]
  Tmax: 30 min
Dengue virus type 2 [17]
  EC50: 850 nM
Dengue virus type 2 [18]
  EC50: 690 nM
Dengue virus type 2 [19]
  EC50: 100 nM
Dengue virus type 2 [20]
  Activity: Active
Dengue virus type 2 [21]
  Activity: Active
Rattus norvegicus [22]
  Activity: Non-toxic
Yellow fever virus
  Activity: Active
Dengue virus type 2 [23]
  EC50: 570 nM
